Here are results for 14 molecules from PubChem BioAssay.

The source made the active and inactive calls.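 Rule for the calls, unless noted: active = visually confirmed hit in the image check and inhibition above 20%; inconclusive = visually confirmed hit but inhibition not above 20%; inactive = no visual hit in the image check.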

A short description of test [1]: inhibitors of TNFa-induced NFkB p65 translocation, primary screen, imaging, HUVEC, MLSMR starter and 10KST1 sets (AID 438;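 active = inhibition above 20% together with a positive visual image hit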;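 note: compound added about 3h40 before a 20 min TNFalpha stimulation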;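 for inhibition: signal is the nuclear over cytoplasmic p65 intensity ratio per well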). The following applies: HUVEC TNFa-induced p65 nuclear translocation; cell count: measured here: nuclei count (cytotoxicity indicator), at 2.08 µM; inhibition: at 2 µM, stronger effect = higher value, 0% TNFa-plus-vehicle, 100% no-TNFa wells.
Test [2] can be described thus: inhibitors of mutant huntingtin aggregation, primary screen, imaging, exon1htt(103Q)mCFP cells, high-content imaging (AID 483;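 active = visual image review flags a hit and inhibition of aggregation exceeds 20%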;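 note: compound exposure lasted 3 days before fixation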;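 for nuclei count: percent of the per-plate median nuclei count of sample wells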). The settings on record: exon1htt(103Q)mCFP cell line, aggregate imaging, at 2 µM; inhibition of aggregation: stronger effect = higher value; nuclei count: measured here: cell count, toxicity.
Test [3] is described as follows: inhibitors of E-selectin induction by TNFa, primary screen, imaging, HUVEC, immunofluorescence, MLSMR starter and 10KST1 sets (AID 487).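 For inhibition: signal is fraction of cell area covered by stained E-selectin grains.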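 For nuclei count: 100% = median nuclei count of all wells on the same plate.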 The following applies: HUVEC TNFalpha-induced E-selectin immunofluorescence imaging, at 2 µM; inhibition: stronger effect = higher value; nuclei count: measured here: cell number, toxicity.
In test [4] the target is Voltage-gated potassium channel subunit beta-2 (Rattus norvegicus) (UniProt P62483). In words: KvBeta enzyme negative modulators, primary screen, biochemical, NADPH fluorescence (AID 622;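 active = fluorescence slope higher than the sample average by over 3 SD, cut at about -0.22 in these data, passing the limit was not always enough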;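 note: slope of raw intensity against log time taken from 70 to 1610 s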). The settings on record: recombinant KvBeta, 4-cyanobenzaldehyde reduction, at 10 µM, stronger effect = higher value.
Sequence of Voltage-gated potassium channel subunit beta-2 (Rattus norvegicus) (P62483 whole entry, looked up): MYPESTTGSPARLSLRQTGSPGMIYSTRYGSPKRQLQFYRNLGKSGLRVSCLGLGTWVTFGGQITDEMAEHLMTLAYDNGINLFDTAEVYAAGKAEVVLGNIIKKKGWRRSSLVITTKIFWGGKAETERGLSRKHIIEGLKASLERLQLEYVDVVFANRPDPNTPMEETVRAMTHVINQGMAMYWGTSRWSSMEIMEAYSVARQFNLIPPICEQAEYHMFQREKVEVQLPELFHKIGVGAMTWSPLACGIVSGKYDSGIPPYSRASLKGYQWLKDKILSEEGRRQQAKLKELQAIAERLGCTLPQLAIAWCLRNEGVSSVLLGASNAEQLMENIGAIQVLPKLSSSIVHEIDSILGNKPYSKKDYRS
For test [5] the target is unchanged. In words: KvBeta positive modulators, primary screen, biochemical, NADPH fluorescence (AID 623;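 active = NADPH fluorescence slope more negative than the mean of all samples by about 3 SD, 99.7% confidence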;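 note: fluorescence intensity change per second fitted from 20 to 320 s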). The settings on record: Recombinant KvBeta, NADPH fluorescence decrease slope, 10 min; at 10 µM; stronger effect = lower value.
In test [6] the target is Muscarinic acetylcholine receptor M4 (Homo sapiens) (UniProt P08173). Description: compounds altering M4/GIRK thallium flux, either direction, primary screen, M4 allosteric agonist project, cell-based, HEK293 M4/GIRK, BTC-AM (AID 625;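 active = fluorescence slope after compound addition differing from the mean of all tested samples at 99.7% confidence, mostly higher but some lower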;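 note: thallium influx through GIRK channels coupled to M4 in HEK293 cells with BTC-AM dye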). The following applies: at 10 µM, actives lie on both sides. An outline of the steps:
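Material: M4/GIRK1/GIRK2 stable HEK293 cell line. Medium: pH 7.3 thallium assay buffer. Dosing: single compound concentration, 10 µM final. Schedule: 1 h dye loading, 2 min kinetic read. Measured by: kinetic fluorescence with BTC-AM dye. Read-out: post-addition slope, 15–24 s, of baseline-normalized fluorescence. Benchmarks: carbachol and DMSO controls.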

Test [7] can be described thus: inhibitors of Sendai virus-induced IRF3 signaling, primary screen, TLR/RLR signaling modifier project, cell-based, Sendai virus stimulus, luciferase, 10K MLSCN set (AID 602276;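 active = inhibition at or above 50% at 10 µM; inactive = inhibition below 50%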;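 note: firefly luciferase from ISG56 promoter only with Renilla not read in this screen; 0% = Sendai virus plus DMSO and 100% = medium plus DMSO without virus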). The following applies: HEK293 RL24 IRF3 luciferase reporter, at 10 µM, stronger effect = higher value.
The nature of test [8]: inhibitors of poly I:C-induced TLR3 signaling, primary screen, cell-based, poly I:C stimulus, luciferase, 10K MLSCN set (AID 602277;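 active = inhibition of the reporter signal at or above 50%; inactive = inhibition below 50%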). The settings on record: HEK293-TLR3 RL24 IRF3 luciferase reporter, at 10 µM, stronger effect = higher value. On the technique in general: In a reporter assay the amount or activity of a reporter protein is the signal.

Sequence of Muscarinic acetylcholine receptor M4 (Homo sapiens) (P08173 whole entry, looked up): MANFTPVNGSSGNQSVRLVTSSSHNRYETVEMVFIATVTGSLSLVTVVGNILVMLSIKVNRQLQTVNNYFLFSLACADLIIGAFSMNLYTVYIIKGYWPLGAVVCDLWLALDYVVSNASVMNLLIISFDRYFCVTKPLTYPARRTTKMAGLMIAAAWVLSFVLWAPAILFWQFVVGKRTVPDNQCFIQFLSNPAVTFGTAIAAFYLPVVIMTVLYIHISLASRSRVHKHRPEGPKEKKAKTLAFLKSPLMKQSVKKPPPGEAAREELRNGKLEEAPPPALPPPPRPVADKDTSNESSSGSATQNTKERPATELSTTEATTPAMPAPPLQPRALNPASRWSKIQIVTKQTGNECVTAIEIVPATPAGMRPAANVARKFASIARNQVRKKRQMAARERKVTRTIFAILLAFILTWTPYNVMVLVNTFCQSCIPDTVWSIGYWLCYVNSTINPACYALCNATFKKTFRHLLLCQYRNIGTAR

For the molecule `CCC(C)OC(=O)C1=C(C)NC2=C(C(=O)C(C(=O)OC)C(C)C2)C1c1ccc(N(C)C)cc1` (centres undefined), the cell count in test [1] was found to be 280. Also, the inhibition in test [1] was -2.4% (inactive); in test [3] it was -8.6% (inactive); in test [7] it was 14.7% (inactive); in test [8], 25.6% (inactive). Further, the inhibition of aggregation in test [2] is 12.6% (inactive). Moreover, the nuclei count in test [2] was determined as 104%; in test [3] it was 115%. Moreover, the fluorescence slope in test [4] was -0.579 (inactive); in test [6] it was 0.00551 (inactive). The NADPH fluorescence slope in test [5] was 2.1e-05 (inactive).

In the case of `N#Cc1cnc2sc3ccccc3n2c1=N`, the cell count in test [1] was 332. For the same molecule, the inhibition in test [1] was -12.6% (inactive); in test [3] it was -14.8% (inactive); in test [7], -9.74% (inactive); in test [8], -37.6% (inactive). Moreover, the inhibition of aggregation in test [2] was 5.1% (inactive). Moreover, the nuclei count was determined as 119% in test [2] and 106% in test [3]. The fluorescence slope in test [4] is -0.554 (inactive); in test [6], 0.00378 (inactive). In addition, the NADPH fluorescence slope in test [5] was 7.2e-06 (inactive).

Consider `Cn1c(Cc2csc(N)n2)nnc1SCC(=O)NCc1ccccc1`, for which the cell count in test [1] is 447. The inhibition in test [1] is 7.3% (inactive); in test [3], -12.6% (inactive); in test [7], -2.1% (inactive); in test [8] it was 13.3% (inactive). Besides, in test [2], the inhibition of aggregation was 9.5% (inactive). The nuclei count came out at 95.3% in test [2] and 118% in test [3]. Besides, the fluorescence slope was -0.58 (inactive) in test [4] and 0.00622 (inactive) in test [6]. Also, the NADPH fluorescence slope in test [5] is -9.4e-06 (inactive).

As for `CCC1C(=O)n2nc(-c3ccccc3)cc2N=C1C` (centres undefined), in test [1], the cell count came out at 330. For the same molecule, the inhibition in test [1] was 0% (inactive); in test [3], -4.1% (inactive); in test [7] it was -22% (inactive); in test [8] it was -37% (inactive). Besides, the inhibition of aggregation in test [2] is -7.3% (inactive). Also, the results for the nuclei count in test [2] and in test [3] were 102% and 114%, respectively. In addition, the fluorescence slope in test [4] is -0.506 (inactive); in test [6] it was 0.006 (inactive). In addition, the NADPH fluorescence slope in test [5] is -4.6e-05 (inactive).

Take `CC(=O)c1cccc(NC(=O)N2C3CCC2CC(O)(c2cccnc2)C3)c1` (centres undefined): the cell count in test [1] amounted to 602. Moreover, the inhibition in test [1] was 9.7% (inactive); in test [3], -27.6% (inactive); in test [7], -7.02% (inactive); in test [8], 16.5% (inactive). Besides, the inhibition of aggregation in test [2] was -21.4% (inactive). The nuclei count was 104% in test [2] and 106% in test [3]. Besides, the results for the fluorescence slope in test [4] and in test [6] were -0.259 (inactive) and 0.0059 (inactive), respectively. The NADPH fluorescence slope in test [5] was 3.9e-06 (inactive).

Take `COc1ccc(OCc2cccc(C(=O)O)c2)cc1`: the cell count in test [1] worked out at 623. Further, the inhibition was -1.6% (inactive) in test [1], 20.3% (inactive) in test [3], 46.4% (inactive) in test [7] and 42.2% (inactive) in test [8]. In addition, the inhibition of aggregation in test [2] is -9.3% (inactive). Further, the nuclei count in test [2] came out at 55.9%; in test [3], 111%. The fluorescence slope in test [4] is -0.511 (inactive); in test [6], 0.00513 (inactive). Moreover, the NADPH fluorescence slope in test [5] was 5e-05 (inactive).

As for `Cc1c2c(nc3nc4ccccc4n13)CC(C)(C)CC2=O`, the cell count in test [1] amounted to 632. Moreover, the inhibition is 8.2% (inactive) in test [1], -63.4% (inactive) in test [3], 16.3% (inactive) in test [7] and 28.8% (inactive) in test [8]. For the same molecule, the inhibition of aggregation in test [2] was -6.2% (inactive). Also, the nuclei count came out at 109% in test [2] and 106% in test [3]. Besides, the fluorescence slope in test [4] was -0.603 (inactive); in test [6], 0.00409 (inactive). Further, the NADPH fluorescence slope in test [5] was -2.5e-05 (inactive).

In the case of `CCn1c(Cc2ccccc2)nnc1SCC(=O)Nc1nc2ccccc2s1`, the cell count in test [1] was 741. Besides, the inhibition in test [1] is -0.5% (inactive); in test [3], -24.9% (inactive); in test [7], 18.4% (inactive); in test [8], 17.4% (inactive). The inhibition of aggregation in test [2] was -25.5% (inactive). The values for the nuclei count in test [2] and in test [3] were 115% and 97.6%, respectively. The fluorescence slope was -0.469 (inactive) in test [4] and 0.00499 (inactive) in test [6]. In addition, the NADPH fluorescence slope in test [5] is -4.8e-05 (inactive).

With `O=C(O)CCCC(=O)NCCc1ccncc1`, the cell count in test [1] amounted to 425. The inhibition in test [1] is 8.1% (inactive); in test [3] it was 1.4% (inactive); in test [7] it was 3.6% (inactive); in test [8], 33.4% (inactive). Moreover, the inhibition of aggregation in test [2] is -3.6% (inactive). The nuclei count in test [2] and in test [3] was 112% in each case. Moreover, the figures for the fluorescence slope in test [4] and in test [6] were -0.519 (inactive) and 0.00581 (inactive), respectively. Moreover, in test [5], the NADPH fluorescence slope is -7e-06 (inactive).

Regarding `COc1ccccc1N1CCN(C(=O)C2CC=CCC2C(=O)O)CC1` (centres undefined), the cell count in test [1] stood at 444. Moreover, the inhibition in test [1] is -1.8% (inactive); in test [3], 24.2% (inactive); in test [7], 18.1% (inactive); in test [8], 16.3% (inactive). Also, in test [2], the inhibition of aggregation was -7.5% (inactive). The nuclei count in test [2] is 87.8%; in test [3] it was 44.5%. For the same molecule, the fluorescence slope is -0.454 (inactive) in test [4] and 0.00504 (inactive) in test [6]. Besides, in test [5], the NADPH fluorescence slope was -1.2e-05 (inactive).

Consider `COc1cc2c(cc1OC)-c1cc(OCc3cccnc3)nc(=O)n1CC2`, for which, in test [1], the cell count amounted to 753. The inhibition in test [1] is -8.4% (inactive); in test [3], -49% (inactive); in test [7] it was 31.6% (inactive); in test [8], 28.8% (inactive). For the same molecule, the inhibition of aggregation in test [2] is -4.9% (inactive). The nuclei count was determined as 96.1% in test [2] and 116% in test [3]. Also, the fluorescence slope was -0.0427 (active) in test [4] and 0.00535 (inactive) in test [6]. Moreover, the NADPH fluorescence slope in test [5] is -1.1e-05 (inactive).

Regarding `O=C(Nc1ccc(N2CCOCC2)cc1)Nc1ccc2nc(-c3ccco3)c(-c3ccco3)nc2c1`, the cell count in test [1] worked out at 695. For the same molecule, the inhibition is -0.7% (inactive) in test [1], -177% (inactive) in test [3], 38.7% (inactive) in test [7] and 0.682% (inactive) in test [8]. For the same molecule, the inhibition of aggregation in test [2] was -8.6% (inactive). Further, the nuclei count in test [2] was 98.1%; in test [3] it was 140%. Also, the results for the fluorescence slope in test [4] and in test [6] were -0.516 (inactive) and 0.00225 (inactive), respectively. In test [5], the NADPH fluorescence slope is -5.3e-05 (inactive).

With `CCOC(=O)c1ccc(NC2OC(=O)c3ccccc32)cc1` (centres undefined), in test [1], the cell count stood at 605. Besides, the inhibition in test [1] was -54.1% (inactive); in test [3] it was -85.2% (inactive); in test [7] it was 11.8% (inactive); in test [8], -21.4% (inactive). Besides, the inhibition of aggregation in test [2] is 6.4% (inactive). For the same molecule, the nuclei count amounted to 106% in test [2] and 118% in test [3]. The fluorescence slope in test [4] was -0.216 (inactive); in test [6], 0.00703 (inactive). The NADPH fluorescence slope in test [5] is -2.5e-05 (inactive).

Consider `COc1ccc(CN2C(=O)c3ccccc3C2C(=O)NC2CCCC2)c(OC)c1` (centres undefined), for which the cell count in test [1] was found to be 671. The inhibition is -4.8% (inactive) in test [1], -53.3% (inactive) in test [3], 14.9% (inactive) in test [7] and 9.49% (inactive) in test [8]. In addition, in test [2], the inhibition of aggregation was 8.3% (inactive). In addition, the nuclei count in test [2] is 87.1%; in test [3], 112%. The results for the fluorescence slope in test [4] and in test [6] were -0.443 (inactive) and 0.00535 (inactive), respectively. Also, the NADPH fluorescence slope in test [5] was -4.9e-05 (inactive).

Usually inhibition stands for the relative decrease from the control value, in per cent.
